The source of these data is ChEMBL document CHEMBL1121733, “Synthesis and evaluation of ureido- and vinylureidopenicillins as inhibitors of intraruminal lactic acid production” (J Med Chem, 1981).

What is called MIC is the lowest concentration found to suppress growth.

The nature of data set [1]: Percent inhibition of lactic acid production by the compound at 50 p.p.m. The class given is functional. Also noted: scale not given: the % may be the effect or the level left. In short, it runs like this: (§1)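 Screen at 50, 5 and 0.5 µg/mL of incubation contents in strained bovine rumen fluid mixed 1:1 with CO2-saturated glucose/trypticase buffer, 5.5 h at 39 °C. Stopped with metaphosphoric acid, l(+)-lactate measured enzymatically. Expressed as lactate production as % of control incubations without compound.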

Data set [2] deals with Enterococcus faecium. Description: In vitro Minimum inhibitory concentration against Streptococcus faecium ATCC 8043-2. The format is functional. Summed up: (§2)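 Twofold broth microdilution from 200 to 0.0008 µg/mL in brain–heart infusion broth with 0.066 g/L tetrazolium chloride. Inoculum was 1 µL of a 1:10 dilution of an 18 h, 37 °C culture. Plates incubated 16 h at 37 °C, with growth read as red precipitate. Triplicate trays per compound per organism.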

Data set [3] is described as follows: Lipophilicity estimated on reversed phase TLC. The format is physicochemical. To be noted: silicone oil-coated silica gel plates, 30% MeOH in pH 7.0 buffer. In short, it runs like this: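 Reversed-phase TLC on silica gel G plates dipped in 20 vol % silicone oil in hexane and dried. Mobile phase 30 vol % MeOH in pH 7.0 buffer. ΔR_M measured against a reference compound run on every plate, averaged over 2–6 plates.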

A short description of data set [4]: Percent inhibition of lactic acid production by the compound at 0.5 p.p.m. The format is functional. Also noted: scale not given: the % may be the effect or the level left. Summed up: as §1
Data set [5] in a line: Percent inhibition of lactic acid production by the compound at 5 p.p.m. The class given is functional. Also noted: scale not given: the % may be the effect or the level left. In short, it runs like this: as §1
Data set [6] is described as follows: Effective inhibition concentration for reduction of propionic acid production to less than 95% of control. The class given is functional. Summed up: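 Rumen fluid from a fistulated bovine, strained and mixed 1:1 with CO2-saturated buffer with moderate substrate at normal intraruminal pH (volatile fatty acid model). Retest dilutions from 0.5 mg/mL stock down to 0.004 mg/mL, triplicate tubes, 9 h. Stopped with 25% metaphosphoric acid, centrifuged, propionate measured by GC-FID. Value is the minimum concentration giving propionate below 95% of control.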

The test system of data set [7] is Escherichia coli. Description: In vitro Minimum inhibitory concentration against Escherichia coli ATCC 25922. The format is functional. In short, it runs like this:
as §2

Data set [8] has as its system Staphylococcus aureus. The data set is described as follows: In vitro Minimum inhibitory concentration against Staphylococcus penicillin G resistant). The class given is functional. In short, it runs like this:
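Broth microdilution in brain–heart infusion broth with 0.066 g/L tetrazolium chloride. Serial twofold dilutions from 200 to 0.0008 µg/mL. Inoculum: 1 µL of a 1:10 dilution of an 18 h, 37 °C culture. Incubated 16 h at 37 °C; growth read as red precipitate. MIC taken from triplicate trays per compound per organism.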

Data set [9] concerns Streptococcus pyogenes. Description: In vitro Minimum inhibitory concentration against Streptococcus pyogenes ATCC 8668. The class given is functional. Summed up: as §2
Data set [10] in a line: Effective inhibition concentration for reduction of lactic acid production to less than 10% of control. The class given is functional. Summed up:
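Bovine rumen fluid from a fistulated animal, strained through cheesecloth, mixed 1:1 with CO2-saturated buffer (glucose 27 g/L, trypticase 1.50 g/L, Na2HPO4 4.26 g/L). Compounds retested from 0.5 mg/mL stock serially diluted to 0.004 mg/mL, duplicate tubes, 5.5 h at 39 °C. Stopped with 25% metaphosphoric acid, centrifuged, l(+)-lactate measured enzymatically. Value is the minimum concentration giving lactate below 10% of no-compound control.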

Data set [11] deals with Staphylococcus aureus. Description: In vitro Minimum inhibitory concentration against Staphylococcus aureus ATCC 6538P (penicillin G sensitive). The format is functional. Summed up:
as §2

As to `CC1(C)SC2C(NC(=O)NCCc3ccccc3)C(=O)N2[C@H]1C(=O)[O-].[Na+]` (stereo partly specified), the results for the Control in data set [1], in data set [4] and in data set [5] were 9%, 4% and 6%, respectively. In addition, the MIC was 3.12 mg/L in data set [2]; 100 mg/L in data set [7]; 50 mg/L in data set [8]; 0.1 mg/L in data set [9]; 0.1 mg/L in data set [11]. The “Delta RM” value in [3] is -0.6. The same molecule displayed a Dose in [6] of 5 µg/mL. The molecule further showed a Concentration in data set [10] of 0.31 µg/mL.
